Each structure is given as a SMILES string.

In one test the target is Replicase polyprotein 1a (Severe acute respiratory syndrome-related coronavirus, UniProt P0C6U8). As to the kind of experiment: Inhibition of SARS coronavirus 3C-like protease. To be noted: read-out: -Log IC50 (converted). The gist of the method: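 Recombinant SARS-CoV 3CLpro (pET32Xa/LIC construct) at 50 nM with 6 µM fluorogenic peptide Dabcyl-KTSAVLQ-SGFRKME-Edans in 20 mM Bis-Tris pH 7.0 at 25 °C. Cleavage read as fluorescence increase (ex 355, em 538 nm). Initial velocities plotted against inhibitor concentration; IC50 fitted with A[I] = A[0]×(1 − [I]/([I]+IC50)).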
By IC50 is commonly meant the concentration at which inhibition is half-maximal. Consider `Cc1nc(SCC(=O)Nc2ccc([N+](=O)[O-])cc2)nc(O)c1C`, for which the IC50 is > 1000 µM.

Still in this test, the particulars now being: read-out: IC50.
Turning to `Cc1cc(O)nc(SCC(=O)Nc2cc(Cl)ccc2Oc2ccccc2)n1`, the IC50 is 100 µM.
Same read-out and setting: the same measure for `CC(C)c1ccc(NC(=O)CSc2nccc(-c3csc(COc4ccccc4Cl)n3)n2)cc1`: 200 µM; for `CCOC(=O)c1cnc(SCC(=O)Nc2ccc([N+](=O)[O-])cc2)nc1N`: 250 µM.
Still for that read-out and setting: in the case of `COC(OC)c1cc(O)nc(SCC(=O)Nc2ccc(C(F)(F)F)cc2)n1` it was 200 µM.
On the same count and under the same terms, in the case of `CCCc1cc(O)nc(SCC(=O)Nc2ccc(Cl)cc2)n1` it was 30 µM; in that of `O=C(CSc1nccc(-c2csc(-c3ccccc3)n2)n1)Nc1cc(Cl)cc(Cl)c1`, 3 µM.
For the molecule `O=C(CSc1nccc(-c2cc(-c3ccccc3)no2)n1)Nc1ccc(Cl)cc1`, the IC50 is 15 µM.
On the same count and under the same terms, the same measure for `Cc1nc(-c2nc(-c3ccnc(SCC(=O)Nc4ccc(Cl)cc4)n3)cs2)cs1`: 14 µM.
Same read-out and setting: in the case of `O=C(CSc1nccc(-c2cc(-c3ccccc3Cl)no2)n1)Nc1ccc(Cl)cc1` it was 15 µM; in that of `CSc1sc(-c2nc(C)cs2)c(C)c1-c1ccnc(SCC(=O)Nc2ccc(Cl)cc2)n1`, 11 µM.
On the same count and under the same terms, in the case of `O=C(CSc1nccc(-c2cc(-c3ccc(Cl)cc3Cl)no2)n1)Nc1ccc(C(F)(F)F)cc1` it was 15 µM.
Take `CCOc1ccc(N2C(=O)CC(Sc3nc(C)cc(C)n3)C2=O)cc1` (centres undefined): the IC50 was 300 µM.
On the same count and under the same terms, the same measure for `COc1cccc(-c2nc(SCC(=O)Nc3ccc([N+](=O)[O-])cc3)[nH]c(=O)c2C#N)c1`: 300 µM; for `Cc1cc(C(F)(F)F)nc(SCC(=O)Nc2ccc(Cl)cc2F)n1`: 500 µM; for `Cc1nc(SCC(=O)Nc2ccc([N+](=O)[O-])cc2)nc(O)c1C`: > 1000 µM.
Regarding `COc1ccc(-c2ccnc(SCC(=O)Nc3ccc(C(C)C)cc3)n2)cc1`, the IC50 is 400 µM.
With `CCC(Sc1nc(O)c(C#N)c(-c2cccc(OC)c2)n1)C(=O)Nc1ccc(C(C)=O)cc1` (centres undefined), the IC50 was determined as 60 µM.
Still for that read-out and setting: in the case of `COc1cccc(-c2nc(SCC(=O)Nc3ccc(S(N)(=O)=O)cc3)[nH]c(=O)c2C#N)c1` it was 40 µM.
Same read-out and setting: the same measure for `Cc1cc(O)nc(SCC(=O)Nc2ccc(Oc3ccc(Cl)cc3)cc2)n1`: 200 µM; for `CC(C)c1ccc(NC(=O)CSc2nccc(-c3cccs3)n2)cc1`: 40 µM; for `COc1cccc(-c2nc(SCC(=O)Nc3ccc(C(C)=O)cc3)[nH]c(=O)c2C#N)c1`: 60 µM.
Same read-out and setting: in the case of `CCCCc1ccc(NC(=O)CSc2nc(O)c(C#N)c(C3CCCCC3)n2)c(C)c1` it was 200 µM; in that of `CC(Sc1nc(-c2ccccc2)c(C#N)c(=O)[nH]1)C(=O)Nc1ccc(Cl)cc1` (centres undefined), 300 µM; in that of `Cn1nc(-c2ccc(-c3ccnc(SCC(=O)Nc4ccc(Cl)cc4)n3)s2)cc1C(F)(F)F`, 10 µM.
As for `N#Cc1c(-c2ccccc2)nc(SCC(=O)Nc2cccc(C(F)(F)F)c2)[nH]c1=O`, the IC50 is 200 µM.
For the molecule `CSc1sc(-c2nc(C)cs2)c(C)c1-c1ccnc(SCC(=O)Nc2ccccc2Cl)n1`, the IC50 was 12 µM.
The same measure, in the same setting: the same measure for `CC(C)(C)c1ccc(NC(=O)CSc2nc(C3CCCCC3)c(C#N)c(=O)[nH]2)cc1`: 350 µM; for `COc1ccc(NC(=O)CSc2nc(O)cc(-c3ccccc3)n2)cc1OC`: 45 µM.

The values are drawn from ChEMBL document CHEMBL1148632, “Discovery of a novel family of SARS-CoV protease inhibitors by virtual screening and 3D-QSAR studies” (J Med Chem, 2006).
